Data taken from article PMC6105387 (Journal of clinical pharmacology, 2018).

Key:
[1] = metabolites excreted through the biliary route; cited from earlier work
[2] = Population pharmacokinetic model; assay type: in vivo, human
How it was run: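 Whole blood sampled 0–12 h post-dose and assayed by chemiluminescent microparticle immunoassay. Compartment models with first-order absorption; between-subject variability exponential, log-normal; categorical covariates as fractional change. Precision from 1000 bootstrap replicates (median, 95% percentile).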

Q: Which “parent drug remaining unchanged” value [1] does the source give for `C=CC[C@@H]1/C=C(\C)C[C@H](C)C[C@H](OC)[C@H]2O[C@@](O)(C(=O)C(=O)N3CCCC[C@H]3C(=O)O[C@H](/C(C)=C/[C@@H]3CC[C@@H](O)[C@H](OC)C3)[C@H](C)[C@@H](O)CC1=O)[C@H](C)C[C@@H]2OC` [tacrolimus, Tacrolimus] here?
A: less than 1%

Q: And the “magnitude of BSV on CL/F” value ([2]; after inclusion of covariates)?
A: 37%

Q: And the “magnitude of BSV on V/F” value ([2]; after inclusion of covariates)?
A: 76.7%

Q: What about the “Individual base model estimated apparent clearance CL/F, mean” value ([2]; extensive metabolizers (CEMCYP3A5)) of the same compound?
A: 45.0 L/h

Q: What about the “Individual base model estimated apparent clearance CL/F, mean” value ([2]; intermediate metabolizers (CIMCYP3A5)) of the same compound?
A: 29.5 L/h

Q: What about the “Individual base model estimated apparent clearance CL/F, mean” value ([2]; poor metabolizers (CPMCYP3A5)) of the same compound?
A: 19.8 L/h

Q: And the “magnitude of BSV on CL/F” value ([2]; before inclusion of covariates)?
A: 46.6%

Q: What about the “magnitude of BSV on V/F” value ([2]; before inclusion of covariates) of the same compound?
A: 83.2%

Q: What about the “increase in CL/F compared to cPMCYP3A5” value ([2]; cEMCYP3A5) of the same compound?
A: ~2 fold

Q: What about the “Typical value of CL/F” value ([2]; cEMCYP3A5, final model) of the same compound?
A: 44.3 L.hr^1

Q: What about the “increase in CL/F compared to cPMCYP3A5” value ([2]; cIMCYP3A5) of the same compound?
A: ~1.5 fold

Q: What about the “Typical value of CL/F” value ([2]; cIMCYP3A5, final model) of the same compound?
A: 28.6 L.hr^1

Q: What about the “Typical value of CL/F” value ([2]; cPMCYP3A5, final model) of the same compound?
A: 19.7 L.hr^1

Q: What about the “BSV CL/F - η1, between-subject variability, estimate” value ([2]; final model) of the same compound?
A: 37.0 CV%

Q: And the “BSV CLp/F - η3, between-subject variability, estimate” value ([2]; final model)?
A: 48.6 CV%

Q: What about the “BSV V/F - η2, between-subject variability, estimate” value ([2]; final model) of the same compound?
A: 76.7 CV%

Q: And the “BSV ka - η4, between-subject variability, estimate” value ([2]; final model)?
A: 69.4 CV%

Q: What about the “Lag time - θlag, estimate” value ([2]; final model) of the same compound?
A: 0.828 h

Q: And the “Residual variability, proportional error - ε1, estimate” value ([2]; final model)?
A: 9.00

Q: What about the “ka - θka, absorption rate, estimate” value ([2]; final model) of the same compound?
A: 4.21 h⁻¹

Q: What about the Vd/F ([2]; human, whole blood, oral) of the same compound?
A: 234 L

Q: What about the clearance ([2]; human, whole blood, oral, 2.5 mg) of the same compound?
A: 328 mL/min

Q: And the clearance ([2]; human, whole blood, oral, 3.9 mg)?
A: 477 mL/min

Q: And the clearance ([2]; human, whole blood, oral, 5.7 mg)?
A: 738 mL/min

Q: And the “BSV V/F - η2, bootstrap median” value ([2]; nonparametric bootstrap n=1000)?
A: 76.0 CV%

Q: And the “BSV ka - η4, bootstrap median” value ([2]; nonparametric bootstrap n=1000)?
A: 68.6 CV%

Q: What about the “Lag time - θlag, bootstrap median” value ([2]; nonparametric bootstrap n=1000) of the same compound?
A: 0.830 h

Q: And the “Residual variability, proportional error - ε1, bootstrap median” value ([2]; nonparametric bootstrap n=1000)?
A: 8.90

Q: And the “V/F - θV/F, bootstrap median” value ([2]; nonparametric bootstrap n=1000)?
A: 231 L

Q: And the “Vp/F - θVp/F, bootstrap median” value ([2]; nonparametric bootstrap n=1000)?
A: 404 L

Q: And the “ka - θka, bootstrap median” value ([2]; nonparametric bootstrap n=1000)?
A: 4.14 h⁻¹

Q: And the “CL/F - θCL/F, bootstrap median” value ([2]; nonparametric bootstrap n=1000, poor metabolizers)?
A: 19.6 L/h
